Assay outcomes (PubChem)
Compounds with a hit are over-represented: about 2.4% of the library has one in this group of screens.
GASC-1 inh: blocks human GASC-1 demethylase activity | inhibition, % at 2.35 µM | 0.069% of 330,000 active | GST-JMJD2C(1-420) H3K9me3 demethylation, DELFIA europium | AID 2099;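 active means more than half of a compound's replicate wells show inhibition beyond 50%, single wells judged on their own value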;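 further: signal counts dimethyl H3K9 product captured on neutravidin plate; 0% = median of DMSO wells and 100% = 0.3 times that DMSO median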
mABHD4 FP: ABHD4 (mouse) inhibition, primary FP screen; inhibition, % at 8.92 µM; 0.54% of 370,000 active; purified mABHD4, FP-Rh probe fluorescence polarization; Q8VD66;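 active means inhibition exceeding the mean over every tested compound plus 3 SD, cut at about 30% in these data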;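 further: 0% = plate median of compound wells and 100% = S159A mutant with DMSO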
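assay system = mABHD4 protein | compound dosing = single nominal dose of 8.92 µM, 0.89% DMSO final | read-out basis = percent inhibition of probe binding, normalized to plate controls | schedule = Enzyme–compound pre-incubation 45 min, then probe 60 min, both 25 °C | detection = fluorescence polarization, excitation 525 nm, emission 598 nm, BODIPY TMR filters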
HTRA1 inh: blocks human HTRA1 serine peptidase; Q92743; recombinant HTRA1, FP-rhodamine activity-based probe, fluorescence polarization; inhibition, % at 5.96 µM; 0.5% of 340,000 active; in the data active means inhibition above about 36%;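 further: 0% = enzyme with DMSO and 100% = wells lacking enzyme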
SIAE primary: inhibitors of human sialic acid acetylesterase SIAE | AID 1053197 | inhibition, % at 9.66 µM | 0.69% of 370,000 active | SIAE FP-Rh probe binding, fluorescence polarization | Q9HAT2;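 active means inhibition above a cutoff: mean of compounds within the control limits plus 3 SD of those, cut at about 17% in these data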;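 further: 0% = plate median of compound wells and 100% = probe without SIAE protein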
PRMT1 FP inh: blocks human protein arginine methyltransferase 1. 1.3% of 370,000 active. recombinant PRMT1, activity-based probe fluorescence polarization. inhibition, % at 2.79 µM. Q99873;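 active means inhibition above about 21% made by adding two undisclosed values, limit read from the data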
Target sequence (Q99873 whole entry, looked up): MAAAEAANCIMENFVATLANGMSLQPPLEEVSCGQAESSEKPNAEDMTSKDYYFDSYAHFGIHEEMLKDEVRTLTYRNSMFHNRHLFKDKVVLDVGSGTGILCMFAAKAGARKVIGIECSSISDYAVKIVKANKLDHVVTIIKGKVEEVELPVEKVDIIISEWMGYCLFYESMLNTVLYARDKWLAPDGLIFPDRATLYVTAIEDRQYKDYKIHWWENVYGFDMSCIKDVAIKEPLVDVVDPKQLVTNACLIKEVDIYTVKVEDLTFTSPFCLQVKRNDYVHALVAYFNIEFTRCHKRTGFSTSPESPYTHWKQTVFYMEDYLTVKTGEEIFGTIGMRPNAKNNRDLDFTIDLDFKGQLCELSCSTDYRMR
PRMT1 inh conf: confirmation of human PRMT1 inhibitors; 42% of 3,300 active; inhibition, % at 2.79 µM; recombinant His-PRMT1, activity-based probe fluorescence polarization; shares compounds with PRMT1 FP inh;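 active means mean inhibition across replicates above the hit cutoff derived for the earlier primary screen, cut at about 22% in these data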
ABHD4 confirm: ABHD4 (mouse) inhibition, FP confirmation; shares compounds with mABHD4 FP; 55% of 1,800 active; AID 720658; inhibition, % at 8.92 µM; purified mABHD4, FP-Rh probe fluorescence polarization;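 active means mean inhibition across replicates above the hit cutoff set in the primary screen, cut at about 30% in these data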;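 further: 0% = wild-type ABHD4 with DMSO and 100% = catalytically dead S159A mutant with DMSO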
An asterisk follows results filed as active; nt = no result shown; ! = a repeat was not active.

SMILES	GASC-1 inh	mABHD4 FP	HTRA1 inh	SIAE primary	PRMT1 FP inh	PRMT1 inh conf	others
COCCN(C(=O)CSc1nnc(C)n1Cc1ccccc1)c1c(N)n(Cc2ccccc2)c(=O)[nH]c1=O	9	nt	-2	nt	nt	nt
Cc1ccc(NC(=O)CC2SC(=O)N(c3ccccc3)C2=O)cc1 (stereo unspecified)	-9	-4	4	5	14	nt
O=C(O)C1C2C=CC(O2)C1C(=O)NCCC1=CCCCC1 (stereo unspecified)	-21	nt	1	nt	nt	nt
Cc1nc(N2CCN(C(=O)COc3ccccc3C)CC2)c2c3c(sc2n1)CCCC3	nt	-2	nt	1	0	nt
N#CC1=C2SCN(c3ccc(F)cc3)CN2C(=O)CC1c1cccc(F)c1 (stereo unspecified)	0	12	-1	7	27*	61*
COC(=O)[C@]12C[C@H](CC(=O)NCC3CCCCC3)C(=O)N(CCc3ccc(OC)c(OC)c3)C1=C[C@H](C(C)(C)C)O[C@@H]2C	nt	2	nt	4	1	nt
c1ccc(Cn2c(SCC3CCCCC3)nnc2-c2cccnc2)cc1	nt	-2	nt	2	46*	-4
O=C(CCCN1C(=O)/C(=C/c2ccco2)SC1=S)Nc1ccccc1C(=O)O	2	32*	5	7	55*	29*	ABHD4 confirm=-26
Cc1ccc(-c2cc(-c3ccccc3)[nH]c(=S)c2C#N)cc1	41	6	-15	3	20	nt
O=C(O)c1cc(N/N=C/C(Cl)=C/c2ccccc2)ccc1Cl	81	8	-4	2	3	nt
CCN(CC)C1Oc2cc3c(cc2C(c2cc(OC)c(OC)c(OC)c2)C1C)OCO3 (stereo unspecified)	nt	-8	0	-10	-2	nt
CCCCN1Cc2c(nc3cc(-c4ccco4)[nH]n3c2=O)C1=O	17	35*	11	-1	56*	18	ABHD4 confirm=1
CCOC(=O)C1=C(N)n2c(s/c(=C/c3ccco3)c2=O)=C(C(=O)OC)C1c1ccco1 (stereo unspecified)	13	39*	9	8	36*	-1	ABHD4 confirm=-7
CCC(=O)Nc1cc(OC)c(NC(=S)Nc2ccccc2CC)cc1OC	nt	43*	4	11	47*	-3	ABHD4 confirm=-5
Cc1ccc(C(=O)C2CCN(CC(=O)N3CC(C)CC(C)C3)CC2)cc1 (stereo unspecified)	nt	9	nt	-1	1	nt
C[n+]1cc2c3c(ccc2c2ccc4cc5c(cc4c21)OCO5)OCO3	nt	68*	nt	19*	61*	85*	ABHD4 confirm=71*
COC(=O)C1CN(Cc2cn(CCOC(C)=O)nn2)CCS(=O)(=O)N1Cc1ccccc1 (stereo unspecified)	nt	-1	nt	-3	-5	nt
CC(C)(C)NC(=O)Cn1nnc(-c2ccc(Cl)cc2)n1	109	-10	-1	-1	-3	nt
Cc1cccc(C(=O)Nc2c(-c3ccc(C(F)(F)F)cc3)nc3ncccn23)c1	nt	-2	nt	2	1	nt
CCn1c(C)nc2cc(C(=O)N/N=C/c3ccc(O)c(O)c3O)ccc21	-30	35*	32	9	43*	43*	ABHD4 confirm=44*
O=C(O)CN1C(=O)C2C3CC(C2C1=O)C1C(c2ccc(F)cc2)c2sc(=O)[nH]c2SC31 (stereo unspecified)	-10	-4	4	2	37*	22*
S=c1[nH]nc(-c2ccncc2)n1/N=C/C(Cl)=C\c1ccccc1	2	-11	0	5	34*	19
O=C1/C(=C\c2ccco2)SC(=S)N1C1CCS(=O)(=O)C1 (stereo unspecified)	-1	35*	nt	7	25*	2	ABHD4 confirm=-3
COc1ccc(/C=N/NC(=O)C(=O)/C=C2\NC3(CCCC3)Cc3ccccc32)cc1	1	-23	-78	-19	3	nt
COc1ccc2c(n1)Sc1nc3ccccc3nc1N2	4	32*	3	9	78*	20	ABHD4 confirm=10
SMILES	GASC-1 inh	mABHD4 FP	HTRA1 inh	SIAE primary	PRMT1 FP inh	PRMT1 inh conf	others
COc1ccc(NC(=O)Nc2cc(C)cc(C)c2)cn1	-6	-3	0	-2	12	nt
CC(=O)Nc1cccc(N2C(=O)CC(N3CCC(C(=O)N4CCCCC4)CC3)C2=O)c1 (stereo unspecified)	3	2	-3	-4	79*	1
C[c-]1[c-](C)[c-](C)[c-](C)[c-]1C.[Fe].c1cc2nccc(N3CCCC3)[c-]2c1 (stereo unspecified)	10	33*!	14	8	26*	8	ABHD4 confirm=30*
O=c1ccc2cc(O)c(O)cc2o1	-19	50*	3	6	32*	3	ABHD4 confirm=2
Cc1ccc(S(=O)(=O)CC(N)=O)cc1	3	-4	-2	-8	-1	nt
CC(C)c1ccc(/C=C2\SC(N3CCOCC3)=NC2=O)cc1	6	-9	2	9	5	nt
